# ChEMBL document CHEMBL1123705, “Antitumor agents. 86. Synthesis and cytotoxicity of alpha-methylene-gamma-lactone-bearing purines” (1987)
# How the values were obtained:
# Format in all cases: functional
# L1210 = test: Compound was tested for its antitumor activity and the cytotoxicity against L1210 lymphoid leukemia screen; settings: Mus musculus, read-out: ED50 (the source's name)
# Outline: (§1)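 Run per the NIH cytotoxicity protocol. Viable cells were counted by trypan blue exclusion and expressed as a percentage of the 0.05% Tween 80–water control. ED₅₀ was estimated from a semilog plot against drug concentration.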
# KB = test: Compound was tested for its antitumor activity and the cytotoxicity against KB human carcinoma of the nasopharynx screen; settings: read-out: ED50 (the source's name); outline: as §1
# P388 = test: Compound was tested for its antitumor activity and the cytotoxicity against P-388 lymphocytic leukemia screen; settings: Mus musculus, read-out: ED50 (the source's name); outline: as §1
smiles,measurement,setting,value
C=C1CC(C)(Cn2c(N)nc3ncnc-3c2O)OC1=O (stereo unspecified),EC50,L1210,1.3 µg/mL
same,EC50,KB,> 10 µg/mL
same,EC50,P388,> 20 µg/mL
C=C1CC(C)(Cn2cnc3c(N)ncnc32)OC1=O (stereo unspecified),EC50,L1210,0.3 µg/mL
same,EC50,KB,5 µg/mL
same,EC50,P388,> 20 µg/mL
COc1cc([C@@H]2c3cc4c(cc3[C@@H](O[C@@H]3O[C@@H]5CO[C@@H](C)O[C@H]5[C@H](O)[C@H]3O)[C@H]3COC(=O)[C@H]23)OCO4)cc(OC)c1O [ETOPOSIDE],EC50,L1210,1.58 µg/mL
same,EC50,P388,1.71 µg/mL
C=C1CC(C)(Cn2cnc3c(O)ncnc32)OC1=O (stereo unspecified),EC50,L1210,2 µg/mL
same,EC50,KB,> 10 µg/mL
same,EC50,P388,> 20 µg/mL
